≈ marks a conversion by molar mass, not a printed value.
Legend:
Hepatitis B virus [1] = assay: Antiviral activity against HBV infected in HepG2(2.2.15) cells assessed as inhibition of viral DNA replication after 8 days by dot blot hybridization
Hepatitis B virus [2] = assay: Antiviral activity against HBV infected in HepG2(2.2.15) cells assessed as inhibition of viral surface antigen secretion after 8 days by radio immunoassay; assay type: functional, organism-based
Method in brief: (§1)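 Confluent 2.2.15 cultures were dosed at several concentrations in RPMI 1640 with 2% FBS, with fresh medium and compound each day for 8 days and untreated cell controls. HBsAg and HBeAg secreted into the supernatant were quantified by radioimmunoassay kits.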

[3] = Cytotoxicity against human HepG2(2.2.15) cells after 9 days by neutral red dye uptake assay; conditions: read-out: TC50
[4] = Selectivity index, ratio of TC50 for human HepG2(2.2.15) cells to IC50 for Hepatitis B virus DNA replication; assay type: toxicity
[5] = Selectivity index, ratio of TC50 for human HepG2(2.2.15) cells to IC50 for Hepatitis B virus early antigen secretion; assay type: toxicity
Hepatitis B virus [6] = assay: Antiviral activity against HBV infected in HepG2(2.2.15) cells assessed as inhibition of viral early antigen secretion after 8 days by radio immunoassay; assay type: functional, organism-based; conditions: HepG2 2.2.15, 192 h
Method in brief: as §1

[7] = Hepatitis B virus, HepG2 2.2.15, 192 h, read-out: IC50

SMILES | IC50 (Hepatitis B virus [1]; hepg2 2.2.15) | IC50 (Hepatitis B virus [2]) | CC50 at 216 h [3] | IC50 (Hepatitis B virus [1]; [7]) | selectivity ratio [4] | selectivity ratio [5] | IC50 (Hepatitis B virus [6])
Cc1nnsc1C(=O)N/C(C(=O)N1CCOCC1)=C(\Br)c1snnc1C | Not Active | Not Active | 47.7 µg/mL (≈ 104 µM) | – | – | – | –
Cc1nnsc1C(=O)N/C(C(=O)N1CCCCC1)=C(\Br)c1ccccc1 | Not Active | Not Active | 111 µg/mL (≈ 255 µM) | – | – | – | –
Cc1nnsc1C(=O)N/C(C(=O)N1CCCCC1)=C(\Br)c1ccccc1Cl | – | Not Active | 86.2 µg/mL (≈ 184 µM) | 10.4 µg/mL (≈ 22.1 µM) | 8.29 | – | –
Cc1nnsc1C(=O)N/C(C(=O)N1CCCCC1)=C(\Br)c1ccc(Cl)cc1 | – | Not Active | 17.8 µg/mL (≈ 37.9 µM) | 3.59 µg/mL (≈ 7.64 µM) | 4.96 | – | –
Cc1nnsc1C(=O)N/C(C(=O)N1CCCCC1)=C(\Cl)c1ccccc1 | Not Active | Not Active | 64.2 µg/mL (≈ 164 µM) | – | – | 5.23 | 12.3 µg/mL (≈ 31.4 µM)
Cc1nnsc1/C(Br)=C(/NC(=O)c1ccccc1)C(=O)N1CCCCC1 | – | Not Active | 192 µg/mL (≈ 442 µM) | 9 µg/mL (≈ 20.7 µM) | 21.4 | – | –
Cc1nnsc1/C(Br)=C(/NC(=O)c1ccccc1)C(=O)N1CCOCC1 | – | Not Active | 333 µg/mL (≈ 762 µM) | 30.5 µg/mL (≈ 69.8 µM) | 10.9 | – | –
CCN(CC)C(=O)/C(NC(=O)c1ccccc1)=C(/Br)c1snnc1C | Not Active | Not Active | 86.2 µg/mL (≈ 204 µM) | – | – | – | –
Cc1nnsc1/C(Cl)=C(/NC(=O)c1ccccc1)C(=O)N1CCOCC1 | Not Active | Not Active | 577 µg/mL (≈ 1470 µM) | – | – | – | –
Cc1nnsc1/C=C(/NC(=O)c1ccccc1)C(=O)N1CCCCC1 | Not Active | Not Active | 231 µg/mL (≈ 648 µM) | – | – | – | –
Nc1ccn([C@@H]2CS[C@H](CO)O2)c(=O)n1 [LAMIVUDINE] | – | Not Active | 962 µg/mL (≈ 4190 µM) | 14.8 µg/mL (≈ 64.6 µM) | 65 | – | –
